Tested on: γ-secretase
Assay type: in vivo, J20 hAPP transgenic mice
In short: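 Mice of either sex, probe guide in left hippocampus (bregma −3.1 mm, 2.5 mm lateral, 1.2 mm below dura, 12° angle), freely moving in Raturn cages on 12 h light/dark. γ-Secretase inhibitor 3 mg/kg i.p. given during ongoing microdialysis; hourly dialysates in refrigerated collector. Aβ38/40/42 by multiplex electrochemiluminescence (C-terminal-specific capture, SULFO-TAG 6E10 detection), in duplicate; half-lives calculated.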

How did the “t1/2 of decline of total ISF Aβ after Compound E” value (3 mo tg (plaque-free) J20 mice, Compound E 3 mg/kg i.p. at time 0 h, ISF sampled hourly at 1 μl/min, Aβ ELISA) turn out when `C[C@H](NC(=O)Cc1cc(F)cc(F)c1)C(=O)N[C@H]1N=C(c2ccccc2)c2ccccc2N(C)C1=O` [Compound E] was run?
Its value is ~ 2 h.

What about the “ISF Aβ38, Aβ40 and Aβ42 after Compound E in young mice” value (young plaque-free (3 mo) tg mouse, first 5 h after Compound E 3 mg/kg i.p.) of the same compound?
Its value is “all 3 peptides fell together”.
